Test results as given in ChEMBL document CHEMBL4028872, “Structure-Activity Relationship, Pharmacological Characterization, and Molecular Modeling of Noncompetitive Inhibitors of the Betaine/γ-Aminobutyric Acid Transporter 1 (BGT1)” (J Med Chem, 2017).
Values belong to the compound of their own block, whether it stands above or below them. Active and inactive are the calls of the source. The rule behind the calls is not given here.

How the values were obtained:
[1] = target: Sodium- and chloride-dependent betaine transporter (Homo sapiens, UniProt P48065, Y453S); test: Inhibition of human BGT1 Y453S mutant expressed in tsA201 cells assessed as reduction in [3H]GABA uptake after 3 mins by scintillation counting method; assay type: cell-based
Procedure, shortened: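 tsA201 cells transiently transfected with wild-type or mutant human BGT1 (PolyFect) were plated about 24 h before assay. Three ice-cold washes followed, then scintillation counting.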

Homo sapiens = species on record: Homo sapiens; test: Binding affinity to sigma receptor (unknown origin)
GABA transporter 2 = target: T1, GABA transporter 2 (Mus musculus, UniProt P31651); test: Inhibition of mouse BGT1 expressed in HEK293 cells assessed as reduction in [3H]GABA uptake after 3 mins by scintillation counting method; assay type: cell-based; details: read-out: IC50
T1 sequence (P31651 whole entry): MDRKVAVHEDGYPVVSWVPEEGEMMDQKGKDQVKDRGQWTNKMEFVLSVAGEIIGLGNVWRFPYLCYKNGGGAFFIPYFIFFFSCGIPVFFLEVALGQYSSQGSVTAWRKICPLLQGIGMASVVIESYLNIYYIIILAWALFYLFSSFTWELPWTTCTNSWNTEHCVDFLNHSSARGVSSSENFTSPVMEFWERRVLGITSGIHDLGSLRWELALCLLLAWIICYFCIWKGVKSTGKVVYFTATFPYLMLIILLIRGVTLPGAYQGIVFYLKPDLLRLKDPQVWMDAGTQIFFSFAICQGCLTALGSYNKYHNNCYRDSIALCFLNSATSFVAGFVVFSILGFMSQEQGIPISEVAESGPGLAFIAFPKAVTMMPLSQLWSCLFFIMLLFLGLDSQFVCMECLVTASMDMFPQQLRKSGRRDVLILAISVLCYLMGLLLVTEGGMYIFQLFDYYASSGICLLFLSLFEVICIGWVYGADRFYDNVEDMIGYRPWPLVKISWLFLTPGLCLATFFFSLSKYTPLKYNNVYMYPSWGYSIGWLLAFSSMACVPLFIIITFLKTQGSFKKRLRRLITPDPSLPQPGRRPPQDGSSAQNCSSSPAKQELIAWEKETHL
Procedure, shortened: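 HEK293 lines stably expressing a single mouse GAT subtype, kept under blasticidin-S (5 µg/mL) selection. Cells were assayed about 24 h after plating with 30 nM [3H]GABA plus varying compound concentrations for 3 min at 37 °C in HBSS buffered with 20 mM HEPES (1 mM CaCl2, 1 mM MgCl2, pH 7.4). Cells were washed ice-cold and radioactivity counted. IC50 came from sigmoidal variable-slope fits.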

[2] = target: Sodium- and chloride-dependent betaine transporter (Homo sapiens, UniProt P48065, F324C); test: Inhibition of human BGT1 F324C mutant expressed in tsA201 cells assessed as reduction in [3H]GABA uptake after 3 mins by scintillation counting method; assay type: cell-based
Procedure, shortened: (§1)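 Site-directed mutant transporters transiently transfected (PolyFect) into tsA201 cells, plated and used about 24 h later. Cells were washed with HBSS containing 20 mM HEPES, 1 mM CaCl2 and 1 mM MgCl2, pH 7.4. IC50 was taken from variable-slope sigmoidal fits. Triplicates, at least three independent experiments.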

[3] = target: Sodium- and chloride-dependent betaine transporter (Homo sapiens, UniProt P48065); test: Inhibition of human BGT1/human GAT3 chimera D expresses in tsA201 cells assessed as reduction in [3H]GABA uptake after 3 mins by scintillation counting method; assay type: cell-based
Procedure, shortened: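 BGT1/GAT3 chimeric constructs transiently expressed in tsA201 cells. After about 24 h, cells were washed in HEPES-buffered HBSS (1 mM CaCl2, 1 mM MgCl2, pH 7.4). IC50 came from variable-slope sigmoidal regression. Triplicates, at least two independent experiments.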

[4] = target: Sodium- and chloride-dependent betaine transporter (Homo sapiens, UniProt P48065, K310N); test: Inhibition of human BGT1 K310N mutant expressed in tsA201 cells assessed as reduction in [3H]GABA uptake after 3 mins by scintillation counting method; assay type: cell-based; procedure, shortened: as §1
[5] = target: Alpha-2C adrenergic receptor (Homo sapiens) (UniProt P18825); test: Displacement of [3H]rauwolscine from human alpha-2C adrenergic receptor expressed in MDCK cell membranes at 10 uM after 90 mins by scintillation counting method
[6] = target: Sodium- and chloride-dependent betaine transporter (Homo sapiens, UniProt P48065, C382T); test: Inhibition of human BGT1 C382T mutant expressed in tsA201 cells assessed as reduction in [3H]GABA uptake after 3 mins by scintillation counting method; assay type: cell-based; procedure, shortened: as §1
[7] = target: Sodium- and chloride-dependent betaine transporter (Homo sapiens, UniProt P48065, Q346Y); test: Inhibition of human BGT1 Q346Y mutant expressed in tsA201 cells assessed as reduction in [3H]GABA uptake after 3 mins by scintillation counting method; assay type: cell-based; procedure, shortened: as §1
[8] = target: Sodium- and chloride-dependent betaine transporter (Homo sapiens, UniProt P48065, S353A); test: Inhibition of human BGT1 S353A mutant expressed in tsA201 cells assessed as reduction in [3H]GABA uptake after 3 mins by scintillation counting method; assay type: cell-based; procedure, shortened: as §1
[9] = target: 5-hydroxytryptamine receptor 1D (Homo sapiens) (UniProt P28221); test: Displacement of [3H]GR125743 from human 5-HT1D receptor expressed in HEKT cell membranes at 10 uM after 90 mins by scintillation counting method
[10] = target: Sodium- and chloride-dependent betaine transporter (Homo sapiens, UniProt P48065, F367Y); test: Inhibition of human BGT1 F367Y mutant expressed in tsA201 cells assessed as reduction in [3H]GABA uptake after 3 mins by scintillation counting method; assay type: cell-based; procedure, shortened: as §1
[11] = target: Sodium- and chloride-dependent betaine transporter (Homo sapiens, UniProt P48065, A321M); test: Inhibition of human BGT1 A321M mutant expressed in tsA201 cells assessed as reduction in [3H]GABA uptake after 3 mins by scintillation counting method; assay type: cell-based; procedure, shortened: as §1
[12] = target: Sodium- and chloride-dependent betaine transporter (Homo sapiens, UniProt P48065, F295Y); test: Inhibition of human BGT1 F295Y mutant expressed in tsA201 cells assessed as reduction in [3H]GABA uptake after 3 mins by scintillation counting method; assay type: cell-based; procedure, shortened: as §1
[13] = target: Sodium- and chloride-dependent betaine transporter (Homo sapiens, UniProt P48065, V336A); test: Inhibition of human BGT1 V336A mutant expressed in tsA201 cells assessed as reduction in [3H]GABA uptake after 3 mins by scintillation counting method; assay type: cell-based; procedure, shortened: as §1
[14] = target: Sodium- and chloride-dependent betaine transporter (Homo sapiens, UniProt P48065, H312N); test: Inhibition of human BGT1 H312N mutant expressed in tsA201 cells assessed as reduction in [3H]GABA uptake after 3 mins by scintillation counting method; assay type: cell-based; procedure, shortened: as §1
[15] = target: Sodium- and chloride-dependent betaine transporter (Homo sapiens, UniProt P48065, Q378P); test: Inhibition of human BGT1 Q378P mutant expressed in tsA201 cells assessed as reduction in [3H]GABA uptake after 3 mins by scintillation counting method; assay type: cell-based; procedure, shortened: as §1
Sodium- and chloride-dependent betaine transporter (Homo sapiens, UniProt P48065, Q378P), sequence (P48065 whole entry Q378P): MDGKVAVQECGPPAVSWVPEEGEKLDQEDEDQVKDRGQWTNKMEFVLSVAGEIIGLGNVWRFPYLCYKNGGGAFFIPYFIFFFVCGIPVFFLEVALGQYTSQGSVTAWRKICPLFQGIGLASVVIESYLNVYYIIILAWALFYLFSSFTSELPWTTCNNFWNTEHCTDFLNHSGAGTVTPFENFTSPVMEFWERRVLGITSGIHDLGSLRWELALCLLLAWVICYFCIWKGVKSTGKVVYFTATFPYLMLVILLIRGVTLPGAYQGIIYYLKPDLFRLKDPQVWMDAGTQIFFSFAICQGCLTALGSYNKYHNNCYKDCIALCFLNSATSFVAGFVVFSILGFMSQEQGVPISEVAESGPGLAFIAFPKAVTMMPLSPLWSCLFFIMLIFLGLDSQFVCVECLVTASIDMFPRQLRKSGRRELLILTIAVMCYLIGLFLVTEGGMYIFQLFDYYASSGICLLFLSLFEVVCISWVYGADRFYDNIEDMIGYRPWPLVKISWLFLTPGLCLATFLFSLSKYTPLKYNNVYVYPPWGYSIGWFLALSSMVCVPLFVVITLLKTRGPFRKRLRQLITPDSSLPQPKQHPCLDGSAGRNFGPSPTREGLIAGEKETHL

Sodium- and chloride-dependent betaine transporter (Homo sapiens, UniProt P48065, F295Y), sequence (P48065 whole entry F295Y): as the sequence (P48065 whole entry Q378P) above, with F295Y, P378Q counted along it
Sodium- and chloride-dependent betaine transporter (Homo sapiens, UniProt P48065, F367Y), sequence (P48065 whole entry F367Y): as the sequence (P48065 whole entry Q378P) above, with F367Y, P378Q counted along it
Sodium- and chloride-dependent betaine transporter (Homo sapiens, UniProt P48065, Y453S), sequence (P48065 whole entry Y453S): as the sequence (P48065 whole entry Q378P) above, with P378Q, Y453S counted along it
Sodium- and chloride-dependent betaine transporter (Homo sapiens, UniProt P48065), sequence (P48065 whole entry, looked up): as the sequence (P48065 whole entry Q378P) above, with P378Q counted along it
Sodium- and chloride-dependent betaine transporter (Homo sapiens, UniProt P48065, V336A), sequence (P48065 whole entry V336A): as the sequence (P48065 whole entry Q378P) above, with V336A, P378Q counted along it
Sodium- and chloride-dependent betaine transporter (Homo sapiens, UniProt P48065, H312N), sequence (P48065 whole entry H312N): as the sequence (P48065 whole entry Q378P) above, with H312N, P378Q counted along it
Sodium- and chloride-dependent betaine transporter (Homo sapiens, UniProt P48065, F324C), sequence (P48065 whole entry F324C): as the sequence (P48065 whole entry Q378P) above, with F324C, P378Q counted along it
5-hydroxytryptamine receptor 1D (Homo sapiens), sequence (P28221 whole entry): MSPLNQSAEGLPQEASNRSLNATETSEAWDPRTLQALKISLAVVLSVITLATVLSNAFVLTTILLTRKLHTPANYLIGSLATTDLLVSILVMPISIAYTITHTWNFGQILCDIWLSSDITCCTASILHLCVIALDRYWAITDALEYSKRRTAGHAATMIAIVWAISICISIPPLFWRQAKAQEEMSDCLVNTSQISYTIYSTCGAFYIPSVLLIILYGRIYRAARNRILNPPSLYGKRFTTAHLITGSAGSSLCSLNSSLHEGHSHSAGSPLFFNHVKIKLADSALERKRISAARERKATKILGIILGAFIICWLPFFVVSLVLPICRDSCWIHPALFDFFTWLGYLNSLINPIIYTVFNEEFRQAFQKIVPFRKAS
Sodium- and chloride-dependent betaine transporter (Homo sapiens, UniProt P48065, C382T), sequence (P48065 whole entry C382T): as the sequence (P48065 whole entry Q378P) above, with P378Q, C382T counted along it
Sodium- and chloride-dependent betaine transporter (Homo sapiens, UniProt P48065, Q346Y), sequence (P48065 whole entry Q346Y): as the sequence (P48065 whole entry Q378P) above, with Q346Y, P378Q counted along it
Sodium- and chloride-dependent betaine transporter (Homo sapiens, UniProt P48065, A321M), sequence (P48065 whole entry A321M): as the sequence (P48065 whole entry Q378P) above, with A321M, P378Q counted along it
Sodium- and chloride-dependent betaine transporter (Homo sapiens, UniProt P48065, S353A), sequence (P48065 whole entry S353A): as the sequence (P48065 whole entry Q378P) above, with S353A, P378Q counted along it
Sodium- and chloride-dependent betaine transporter (Homo sapiens, UniProt P48065, K310N), sequence (P48065 whole entry K310N): as the sequence (P48065 whole entry Q378P) above, with K310N, P378Q counted along it
Alpha-2C adrenergic receptor (Homo sapiens), sequence (P18825 whole entry): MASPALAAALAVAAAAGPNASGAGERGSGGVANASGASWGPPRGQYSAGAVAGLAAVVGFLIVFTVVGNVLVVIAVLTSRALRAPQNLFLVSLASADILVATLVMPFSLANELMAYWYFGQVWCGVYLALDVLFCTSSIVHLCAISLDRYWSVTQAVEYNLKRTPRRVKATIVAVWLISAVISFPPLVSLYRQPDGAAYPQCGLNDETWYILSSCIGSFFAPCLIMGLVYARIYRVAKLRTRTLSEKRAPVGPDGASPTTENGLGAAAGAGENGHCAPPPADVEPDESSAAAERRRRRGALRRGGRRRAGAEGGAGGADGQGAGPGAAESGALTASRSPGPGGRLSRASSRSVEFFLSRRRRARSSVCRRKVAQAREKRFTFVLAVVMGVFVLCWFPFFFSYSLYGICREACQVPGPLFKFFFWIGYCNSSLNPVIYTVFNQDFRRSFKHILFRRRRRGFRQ

Structure (SMILES): O=C(NC1CCN(Cc2ccccc2)CC1)c1ccc(Cl)nc1Cl
IC50 [1]: 25 µM
Activity (Homo sapiens): Active
IC50 (GABA transporter 2): 37 µM

IC50 [2]: 6 µM
IC50 [3]: 2 µM
pIC50 [3]: 5.79
IC50 [4]: 10 µM
inhibition [5]: Active
IC50 [6]: 15 µM
IC50 [7]: 14 µM
IC50 [1]: 19 µM
IC50 [8]: 17 µM
inhibition [9]: Active
IC50 ([10]; read-out: IC50): 5 µM
IC50 ([10]; read-out: pIC50 (converted)): 6.03 µM
IC50 [11]: 5 µM
IC50 (GABA transporter 2): 32 µM
IC50 ([12]; read-out: IC50): 5 µM
IC50 ([12]; read-out: pIC50 (converted)): 4.07 µM
IC50 ([13]; read-out: IC50): 2 µM
IC50 ([13]; read-out: pIC50 (converted)): 1.66 µM
IC50 [14]: 8 µM
IC50 [15]: 14 µM
Structure (SMILES): O=C(NC1CCN(Cc2ccccc2)CC1)c1ccc(Cl)cc1Cl
